According to ChEMBL document CHEMBL3817726, “Chemically Diverse Group I p21-Activated Kinase (PAK) Inhibitors Impart Acute Cardiovascular Toxicity with a Narrow Therapeutic Window” (J Med Chem, 2016):
In brackets after ≈: the same amount, converted by molar mass.

What was measured:
[1] = target: Serine/threonine-protein kinase PAK 1 (Homo sapiens, UniProt Q13153); assay: Inhibition of human recombinant N-terminal 6-His-tagged PAK1 kinase domain (249 to 545 residues) expressed in Escherichia coli BL21(DE3) assessed as phosphorylation of coumarin labeled FRET peptide substrate at Ser/Thr19 preincubated for 10 mins followed by ATP addition measured after 60 mins by Z'-LYTE assay
[2] = Fraction unbound in mouse plasma at 100 mg/kg, ip; assay type: ADME, organism-based
[3] = target: Serine/threonine-protein kinase PAK 2 (Homo sapiens, UniProt Q13177); assay: Inhibition of human recombinant PAK2 assessed as phosphorylation of coumarin labeled FRET peptide substrate at Ser/Thr19 preincubated for 10 mins followed by ATP addition measured after 60 mins by Z'-LYTE assay
[4] = target: Serine/threonine-protein kinase PAK 1/PAK 2 (Homo sapiens, UniProt Q13177+Q13153); assay: Inhibition of PAK1/2 in human EBC1 cells assessed as phosphorylation of MEK1 at serine 298 after 2 hrs by HTRF assay; assay type: cell-based
[5] = tested on: Mus musculus; assay: fCmax in mouse at 100 mg/kg, ip; assay type: ADME, organism-based; conditions: in vivo
In short: (§1)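 Mouse tolerability studies at multiple doses, oral or intraperitoneal. Minimum unbound plasma concentration associated with adverse effects (total Cmax converted to unbound) compared with IC50 for inhibition of MEK1 S298 phosphorylation in cells.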

[6] = Cmax in mouse at 100 mg/kg, ip; assay type: ADME, organism-based; design: dose 100 mg/kg, route intraperitoneal; conditions: in vivo
[7] = tested on: Mus musculus; assay: fCmax associated with acute adverse effect in mouse at 150 to 300 mg/kg, ip; assay type: ADME, organism-based; conditions: in vivo; in short: as §1
[8] = Cmax associated with acute adverse effect in mouse at 150 to 300 mg/kg, ip; assay type: ADME, organism-based; conditions: in vivo
In short: (§2)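 Mouse tolerability studies tested multiple doses, given orally or intraperitoneally. Plasma drug concentrations were measured, including at a 15 min time point. The minimum concentration associated with adverse clinical signs or death was taken as the adverse Cmax and was converted to an unbound value.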

[9] = Ratio of fCmax associated with acute adverse effect in mouse at 150 to 300 mg/kg, ip to IC50 for PAK1/2-mediated phosphorylation of MEK1 at serine 298 in human EBC1 cells
In short: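 Mice were dosed at multiple levels, orally or intraperitoneally, and monitored for acute adverse signs. The minimum unbound plasma Cmax associated with adverse effects was converted from total drug concentration and compared with the cellular IC50 for phospho-MEK1 S298 inhibition.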

[10] = Fraction unbound in mouse plasma at 150 to 300 mg/kg, ip; assay type: ADME, organism-based
[11] = Apparent permeability across apical to basolateral side in MDCK cells at 10 uM after 60 mins; assay type: ADME, cell-based, Canis lupus familiaris; conditions: dog
[12] = species: Homo sapiens; assay: Selectivity for human recombinant N-terminal 6-His-tagged PAK1 kinase domain (249 to 545 residues) over LCK (unknown origin)
[13] = tested on: Mus musculus; assay: fCmax associated with acute adverse effect in mouse at 25 to 150 mg/kg, ip; assay type: ADME, organism-based; conditions: in vivo
[14] = Cmax associated with acute adverse effect in mouse at 25 to 150 mg/kg, ip; assay type: ADME, organism-based; conditions: in vivo
[15] = Lipophilicity, log D of the compound at pH 7.4; assay type: physicochemical; conditions: buffer
[16] = Fraction unbound in mouse plasma at 25 to 150 mg/kg, ip; assay type: ADME, organism-based
[17] = Ratio of fCmax associated with acute adverse effect in mouse at 25 to 150 mg/kg, ip to IC50 for PAK1/2-mediated phosphorylation of MEK1 at serine 298 in human EBC1 cells
[18] = Efflux ratio of permeability across basolateral to apical side over apical to basolateral side in MDCK cells at 10 uM after 60 mins; assay type: ADME, cell-based, Canis lupus familiaris; conditions: dog
[19] = Kinetic solubility of the compound at pH 7.4; assay type: physicochemical; conditions: buffer, read-out: Kinetic_solubility
[20] = tested on: Mus musculus; assay: fCmax associated with acute adverse effect in mouse at 25 to 50 mg/kg, po; assay type: ADME, organism-based; conditions: in vivo; in short: as §1
[21] = Fraction unbound in mouse plasma at 25 to 50 mg/kg, po; assay type: ADME, organism-based
[22] = Ratio of fCmax associated with acute adverse effect in mouse at 25 to 50 mg/kg, po to IC50 for PAK1/2-mediated phosphorylation of MEK1 at serine 298 in human EBC1 cells
In short: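 Mouse tolerability studies at multiple doses, given p.o. or i.p. Total plasma concentrations were converted to unbound levels. The minimum unbound Cmax linked to adverse effects was set against the cellular IC50 for inhibition of MEK1 S298 phosphorylation.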

[23] = Cmax associated with acute adverse effect in mouse at 25 to 50 mg/kg, po; assay type: ADME, organism-based; conditions: in vivo; in short: as §2
[24] = tested on: Mus musculus; assay: fCmax associated with acute adverse effect in mouse at 60 to 80 mg/kg, po; assay type: ADME, organism-based; conditions: in vivo; in short: as §1
[25] = species: Rattus norvegicus; assay: Toxicity in rat assessed as hunched posture; assay type: organism-based; conditions: in vivo
[26] = tested on: Mus musculus; assay: Toxicity in mouse assessed as darkened blood at 60 to 80 mg/kg, po; assay type: organism-based; conditions: in vivo
[27] = Fraction unbound in mouse plasma at 60 to 80 mg/kg, po; assay type: ADME, organism-based
[28] = species: Rattus norvegicus; assay: Toxicity in rat assessed as hypoactivity; assay type: organism-based; conditions: in vivo
[29] = Cmax associated with acute adverse effect in rat; assay type: ADME, organism-based; conditions: in vivo
[30] = species: Rattus norvegicus; assay: fCmax associated with acute adverse effect in rat; assay type: ADME, organism-based; conditions: in vivo
[31] = tested on: Mus musculus; assay: Toxicity in mouse assessed as slow blood flow at 60 to 80 mg/kg, po; assay type: organism-based; conditions: in vivo
[32] = species: Rattus norvegicus; assay: Toxicity in rat assessed as slow blood flow; assay type: organism-based; conditions: in vivo
[33] = species: Rattus norvegicus; assay: Toxicity in rat assessed as darkened blood; assay type: organism-based; conditions: in vivo
[34] = Cmax associated with acute adverse effect in mouse at 60 to 80 mg/kg, po; assay type: ADME, organism-based; conditions: in vivo; in short: as §2
[35] = tested on: Mus musculus; assay: Toxicity in mouse assessed as hypoactivity at 60 to 80 mg/kg, po; assay type: organism-based; conditions: in vivo
[36] = tested on: Mus musculus; assay: Toxicity in mouse assessed as hunched posture at 60 to 80 mg/kg, po; assay type: organism-based; conditions: in vivo

Sequence of Serine/threonine-protein kinase PAK 2 (Q13177 whole entry): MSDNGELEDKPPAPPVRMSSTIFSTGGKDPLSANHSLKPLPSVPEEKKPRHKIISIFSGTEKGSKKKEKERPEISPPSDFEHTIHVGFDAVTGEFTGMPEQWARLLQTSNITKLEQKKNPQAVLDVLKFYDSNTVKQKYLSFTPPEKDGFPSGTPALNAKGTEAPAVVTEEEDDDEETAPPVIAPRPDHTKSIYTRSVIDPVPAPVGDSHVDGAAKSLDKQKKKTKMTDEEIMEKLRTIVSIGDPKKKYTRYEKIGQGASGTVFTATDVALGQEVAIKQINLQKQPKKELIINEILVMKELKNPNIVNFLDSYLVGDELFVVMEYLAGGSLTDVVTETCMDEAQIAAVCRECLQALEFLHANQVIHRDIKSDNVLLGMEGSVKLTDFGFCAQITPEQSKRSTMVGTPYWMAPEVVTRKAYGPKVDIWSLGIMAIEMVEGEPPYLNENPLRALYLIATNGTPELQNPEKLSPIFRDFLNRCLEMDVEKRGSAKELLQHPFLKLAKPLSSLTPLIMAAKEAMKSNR
Sequence of Serine/threonine-protein kinase PAK 1 (Q13153 whole entry, the tested form may be a part): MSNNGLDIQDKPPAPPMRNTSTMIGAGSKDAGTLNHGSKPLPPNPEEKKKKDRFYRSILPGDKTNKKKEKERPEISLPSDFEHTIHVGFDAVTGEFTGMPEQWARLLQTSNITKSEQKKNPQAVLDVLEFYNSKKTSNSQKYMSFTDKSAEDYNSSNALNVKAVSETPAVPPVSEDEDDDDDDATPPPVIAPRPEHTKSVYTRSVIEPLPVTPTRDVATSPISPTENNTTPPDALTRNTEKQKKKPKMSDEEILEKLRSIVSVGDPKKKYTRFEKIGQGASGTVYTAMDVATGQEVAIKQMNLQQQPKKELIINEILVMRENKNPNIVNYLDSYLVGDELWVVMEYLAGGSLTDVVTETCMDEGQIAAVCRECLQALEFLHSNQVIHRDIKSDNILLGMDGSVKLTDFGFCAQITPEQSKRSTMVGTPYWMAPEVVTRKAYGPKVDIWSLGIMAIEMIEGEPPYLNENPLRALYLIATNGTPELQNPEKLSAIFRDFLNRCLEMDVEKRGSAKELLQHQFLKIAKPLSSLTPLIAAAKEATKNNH

Structure (SMILES): CNc1ncc2cc(-c3ccc(-n4ccc(C)cc4=O)cc3Cl)c(=O)n(C[C@H]3CNCCO3)c2n1
- Ki [1]: 943 nM
- fraction unbound [2]: 0.143
- Ki [3]: 2300 nM
- IC50 [4]: > 30000 nM
- fCmax [5]: 5.7 µM
- Cmax [6]: 40 µM

Structure (SMILES): CNc1ncc2cc(-c3ccc(-n4cccc(C)c4=O)cc3C3CC3)c(=O)n(C[C@@H]3CNCCO3)c2n1
- Ki [1]: 950 nM
- fCmax [7]: 1.6 µM
- Ki [3]: 3670 nM
- IC50 [4]: 15000 nM
- Cmax [8]: 63 µM
- Ratio [9]: 1
- fraction unbound [10]: 0.025

Structure (SMILES): CCn1c(=O)c(-c2ccc(-n3cccc(C)c3=O)cc2Cl)cc2cnc(NC3COC3)nc21
- Papp A→B at 1 h, 10 µM [11]: 37 ×10⁻⁶ cm/s
- Selectivity ratio [12]: 123
- fCmax [13]: 0.24 µM
- Ki [1]: 6.3 nM
- Cmax [14]: 41 µM
- Ki [3]: 21 nM
- logD [15]: 2.5
- IC50 [4]: 150 nM
- fraction unbound [16]: 0.006
- Ratio [17]: 1
- efflux ratio at 1 h, 10 µM [18]: 0.4
- solubility kinetic [19]: 2.6 µM (≈ 1.21 µg/mL)

Structure (SMILES): CNc1ncc2cc(-c3ccc(-n4cncc(C)c4=O)cc3Cl)c(=O)n(CCOC)c2n1
- fCmax [20]: 0.85 µM
- fraction unbound [21]: 0.059
- Ki [1]: 22 nM
- Ki [3]: 39 nM
- IC50 [4]: 800 nM
- Ratio [22]: 1
- Cmax [23]: 14 µM

Structure (SMILES): CCn1c(=O)c(-c2ccc(-c3cncc(C)n3)cc2Cl)cc2cnc(NCCC3CCN(C)CC3)nc21
- fCmax [24]: 0.27 µM
- Activity [25]: Toxic
- Activity [26]: Toxic
- fraction unbound [27]: 0.017
- Activity [28]: Toxic
- Cmax [29]: 4 µM
- fCmax [30]: 0.076 µM
- Activity [31]: Toxic
- Activity [32]: Toxic
- Activity [33]: Toxic
- Cmax [34]: 16 µM
- Activity [35]: Toxic
- Activity [36]: Toxic
